Assay results as given in ChEMBL document CHEMBL2406989, “Design, synthesis and preliminary evaluation of a series of histone deacetylase inhibitors carrying a benzodiazepine ring” (Eur J Med Chem, 2013).
Activity calls are given as the source filed them. No cut-off for these calls is given here.

Columns and labels:
NB-4 [1] = experiment: Induction of apoptosis in human NB4 cells after 48 hrs by Annexin V test; format: functional, cell-based; conditions: NB-4, 48 h
Histone deacetylase 1 = Histone deacetylase 1 (Homo sapiens, UniProt Q13547); experiment: Inhibition of full length His-tagged human recombinant HDAC1 expressed in baculovirus system using fluor de Lys as substrate by fluorometric analysis
Histone deacetylase 1, sequence (Q13547 whole entry): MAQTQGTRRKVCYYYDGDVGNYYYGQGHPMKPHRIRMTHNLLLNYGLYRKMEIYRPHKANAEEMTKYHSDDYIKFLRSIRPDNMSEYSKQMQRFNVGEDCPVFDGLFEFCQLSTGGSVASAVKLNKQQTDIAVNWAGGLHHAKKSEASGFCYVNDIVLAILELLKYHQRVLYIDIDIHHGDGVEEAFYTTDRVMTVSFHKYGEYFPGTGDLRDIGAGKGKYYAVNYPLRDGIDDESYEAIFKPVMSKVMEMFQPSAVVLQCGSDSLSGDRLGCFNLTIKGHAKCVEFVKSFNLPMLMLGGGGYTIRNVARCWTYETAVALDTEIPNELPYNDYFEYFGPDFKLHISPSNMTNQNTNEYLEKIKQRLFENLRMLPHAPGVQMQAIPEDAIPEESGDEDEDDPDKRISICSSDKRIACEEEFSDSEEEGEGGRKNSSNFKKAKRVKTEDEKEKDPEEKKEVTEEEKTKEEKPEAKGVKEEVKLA

K562 = experiment: Antiproliferative activity against human K562 cells after 72 hrs by CellTiter-Glo assay; format: functional, cell-based; conditions: K562, 72 h
[2] = molecular target: T1, Protein deacetylase HDAC6 (Homo sapiens, UniProt Q9UBN7); experiment: Inhibition of full length His-tagged human recombinant HDAC6 expressed in baculovirus system using fluor de Lys as substrate by fluorometric analysis
T1 sequence (Q9UBN7 whole entry): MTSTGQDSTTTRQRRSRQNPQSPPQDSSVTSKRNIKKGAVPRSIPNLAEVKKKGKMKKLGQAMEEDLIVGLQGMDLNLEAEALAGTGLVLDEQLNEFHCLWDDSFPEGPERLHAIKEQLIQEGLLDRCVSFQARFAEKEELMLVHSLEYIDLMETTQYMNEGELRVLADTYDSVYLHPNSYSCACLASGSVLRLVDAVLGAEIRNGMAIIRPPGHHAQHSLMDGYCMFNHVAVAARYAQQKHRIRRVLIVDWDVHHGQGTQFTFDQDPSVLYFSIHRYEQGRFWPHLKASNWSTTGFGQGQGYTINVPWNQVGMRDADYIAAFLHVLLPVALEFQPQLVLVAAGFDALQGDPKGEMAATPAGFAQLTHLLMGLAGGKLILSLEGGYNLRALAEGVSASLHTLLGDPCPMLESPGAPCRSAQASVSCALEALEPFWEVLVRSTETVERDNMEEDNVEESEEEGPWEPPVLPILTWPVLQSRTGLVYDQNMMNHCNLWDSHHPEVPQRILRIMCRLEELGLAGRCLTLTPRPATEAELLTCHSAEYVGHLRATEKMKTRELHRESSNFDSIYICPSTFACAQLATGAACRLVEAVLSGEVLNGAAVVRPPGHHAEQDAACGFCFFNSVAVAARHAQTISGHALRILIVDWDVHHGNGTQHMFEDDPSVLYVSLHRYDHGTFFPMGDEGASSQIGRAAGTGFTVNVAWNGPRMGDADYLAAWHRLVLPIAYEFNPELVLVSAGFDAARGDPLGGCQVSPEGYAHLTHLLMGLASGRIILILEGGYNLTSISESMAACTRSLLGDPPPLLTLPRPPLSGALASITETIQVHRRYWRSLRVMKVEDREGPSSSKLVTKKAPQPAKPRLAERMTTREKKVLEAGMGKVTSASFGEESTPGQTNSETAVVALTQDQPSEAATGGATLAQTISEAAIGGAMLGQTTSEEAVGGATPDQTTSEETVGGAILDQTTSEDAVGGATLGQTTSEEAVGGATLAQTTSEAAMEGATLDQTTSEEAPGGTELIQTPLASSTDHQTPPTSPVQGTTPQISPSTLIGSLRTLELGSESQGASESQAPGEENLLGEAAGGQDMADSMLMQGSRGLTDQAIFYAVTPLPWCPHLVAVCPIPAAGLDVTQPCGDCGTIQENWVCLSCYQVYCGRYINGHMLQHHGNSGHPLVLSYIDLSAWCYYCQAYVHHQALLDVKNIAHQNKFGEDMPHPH

HCT-116 = experiment: Antiproliferative activity against human HCT116 cells after 72 hrs by CellTiter-Glo assay; format: functional, cell-based; conditions: HCT-116, 72 h
Histone deacetylase = experiment: Inhibition of HDAC in human HeLa cell extract using fluor de Lys as substrate after 15 mins by fluorometric analysis; format: protein assay
[3] = molecular target: T2, Histone deacetylase (Homo sapiens) (UniProt Q13547+O15379+Q9UBN7+Q92769+Q9UQL6+Q8WUI4+Q9BY41+Q96DB2+P56524+Q9UKV0+Q969S8); conditions: HeLa, at 1 µM
A549 = experiment: Antiproliferative activity against human A549 cells after 72 hrs by CellTiter-Glo assay; format: functional, cell-based; conditions: A549, 72 h
NB-4 [4] = experiment: Induction of apoptosis in human NB4 cells assessed fragmentation using Giemsa staining by microscopic analysis; format: functional, cell-based
[5] = molecular target: T2, Histone deacetylase (Homo sapiens); experiment: Inhibition of HDAC in human NB4 cells assessed as histone H3 acetylation at 1 uM by densitometric analysis; format: cell-based; conditions: NB-4
Summary of the method: (§1)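 NB4 cells (1×10^5/ml) exposed 6 h to 0, 0.5, 1 or 2 μM drug (DMSO vehicle ≤0.3%). Lysed in 1% Triton X-100/1 mM PMSF/40 mM Tris-HCl pH 8.0/150 mM NaCl and sonicated. Run on 12.5% SDS-PAGE, blotted, probed with rabbit anti-acetyl-H3 or -H4 plus peroxidase secondary, ECL. Densitometry against α-tubulin, treated vs untreated, from one typical experiment.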

[6] = molecular target: T2, Histone deacetylase (Homo sapiens); experiment: Inhibition of HDAC in human NB4 cells assessed as histone H4 acetylation after 6 hrs by Western blot/immunostaining analysis; format: cell-based; conditions: NB-4; summary of the method: as §1
NB-4 [7] = experiment: Induction of apoptosis in human NB4 cells assessed apoptotic cells at 0.5 uM using Annexin-V-Fluos and propidium iodide staining by cytofluorimetric analysis (reference value: 7.2 %); format: functional
[8] = molecular target: T2, Histone deacetylase (Homo sapiens); experiment: Inhibition of HDAC in human NB4 cells assessed as histone H3 acetylation after 6 hrs by Western blot/immunostaining analysis; format: cell-based; conditions: NB-4; summary of the method: as §1
NB-4 [9] = experiment: Cytotoxicity against human NB4 cells assessed as cell viability after 48 hrs by trypan blue exclusion test; format: functional, cell-based; conditions: NB-4, 48 h
[10] = molecular target: T2, Histone deacetylase (Homo sapiens); experiment: Inhibition of HDAC in human NB4 cells assessed as histone H3 acetylation at 0.5 uM by densitometric analysis; format: cell-based; conditions: NB-4; summary of the method: as §1
[11] = molecular target: T2, Histone deacetylase (Homo sapiens); experiment: Inhibition of HDAC in human NB4 cells assessed as histone H4 acetylation at 1 uM by densitometric analysis; format: cell-based; conditions: NB-4; summary of the method: as §1
[12] = molecular target: T2, Histone deacetylase (Homo sapiens); experiment: Inhibition of HDAC in human NB4 cells assessed as histone H4 acetylation at 0.5 uM by densitometric analysis; format: cell-based; conditions: NB-4; summary of the method: as §1
NB-4 [13] = experiment: Induction of apoptosis in human NB4 cells assessed increase in cell shrinking using Giemsa staining by microscopic analysis; format: functional, cell-based
NB-4 [14] = experiment: Induction of apoptosis in human NB4 cells assessed increase in apoptotic bodies at 1 to 2 uM using Giemsa staining by microscopic analysis; format: functional, cell-based
NB-4 [15] = experiment: Induction of apoptosis in human NB4 cells assessed apoptotic cells at 1 uM using Annexin-V-Fluos and propidium iodide staining by cytofluorimetric analysis (reference value: 7.2 %); format: functional
NB-4 [16] = experiment: Induction of apoptosis in human NB4 cells assessed apoptotic cells at 2 uM using Annexin-V-Fluos and propidium iodide staining by cytofluorimetric analysis (reference value: 7.2 %); format: functional

SMILES | IC50 (NB-4 [1]) [µM] | IC50 (Histone deacetylase 1) [µM] | IC50 (K562) [µM] | IC50 [2] [µM] | IC50 (HCT-116) [µM] | IC50 (Histone deacetylase) [µM] | inhibition [3] [%] | IC50 (A549) [µM] | further results
CN1C(=O)[C@H](NC(=O)CCCCCCC(=O)NO)N=C(c2ccccc2)c2ccccc21 | > 5 | 0.7 | 1.72 | 6.5 | 1.07 | 0.31 | 73 | 2.69 | –
CN1C(=O)C(NC(=O)CCCCCCC(=O)NO)N=C(c2ccccc2)c2ccccc21 (racemic) | 1.2 | – | – | – | – | – | – | – | –
CN1C(=O)CN=C(c2ccccc2)c2cc(C#C/C=C/C(=O)NO)ccc21 | 2.6 | 0.44 | 0.78 | 7.72 | 0.46 | 0.16 | 82 | 1.3 | –
CN1C(=O)[C@@H](NC(=O)CCCCCCC(=O)NO)N=C(c2ccccc2)c2ccccc21 | 0.86 | 0.55 | 0.72 | 0.4 | 0.47 | 0.12 | 88 | 1.44 | Activity (NB-4 [4]): Dose-dependent effect; inhibition [5]: 84%; inhibition [6]: Dose-dependent effect; Activity (NB-4 [7]): 8.6%; inhibition [8]: Dose-dependent effect; IC50 (NB-4 [9]): 0.46 µM; inhibition [10]: 50%; inhibition [11]: 51%; inhibition [12]: 8%; Activity (NB-4 [13]): Dose-dependent effect; Activity (NB-4 [14]): Active; Activity (NB-4 [15]): 66.2%; Activity (NB-4 [16]): 83.4%
CN1C(=O)CN=C(c2ccccc2)c2cc(C#CCCC(=O)NO)ccc21 | > 5 | 2.75 | 8.22 | > 100 | 6.54 | – | 22 | 10.3 | –
CN1C(=O)C(NC(=O)CCCCC(=O)NO)N=C(c2ccccc2)c2ccccc21 (racemic) | 1.91 | 0.42 | 3.28 | > 100 | 2.01 | 0.38 | 70 | 5.44 | –
C[C@@H]1N=C(c2ccccc2)c2cc(C#CCCCC(=O)NO)ccc2NC1=O | 3.04 | 0.49 | 1.4 | 0.46 | 0.97 | 0.34 | 65 | 2.82 | –
